In ChEMBL document CHEMBL1275327, “Synthesis and biological activities of pyrazolo[3,4-g]quinoxaline derivatives” (Eur J Med Chem, 2010):
The source made the active and inactive calls. The rule behind the calls is not given here.

Legend:
[1] = biological target: Serine/threonine-protein kinase pim-1 (Homo sapiens) (UniProt P11309); test: Inhibition of Pim1 assessed as residual enzyme activity at 1 uM
PA-1 [2] = test: Antiproliferative activity against human PA1 cells assessed as inhibition of cell proliferation at 10 uM after 48 hrs by resazurin reduction test; assay type: functional; conditions: PA-1, 48 h
Summary of the method: (§1)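 PA1 and PC3 screen: cells at 5×10^3/well adhered 16 h, then were treated 48 h continuously at 1 and 10 µM from a 20 mM DMSO stock. Growth inhibition was scored by resazurin reduction (25 µg/mL, 1 h, 37 °C; fluorescence ex 530/em 590 nm) relative to control wells after blank subtraction.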

[3] = biological target: Serine/threonine-protein kinase pim-2 (Homo sapiens) (UniProt Q9P1W9); test: Inhibition of Pim2 assessed as residual enzyme activity at 1 uM
DU-145 [4] = test: Antiproliferative activity against human DU145 cells assessed as inhibition of cell proliferation at 10 uM after 48 hrs by resazurin reduction test; assay type: functional; conditions: DU-145, 48 h
PC-3 [5] = test: Antiproliferative activity against human PC3 cells assessed as inhibition of cell proliferation at 10 uM after 48 hrs by resazurin reduction test; assay type: functional; conditions: PC-3, 48 h; summary of the method: as §1
[6] = biological target: Serine/threonine-protein kinase pim-2 (Homo sapiens) (UniProt Q9P1W9); test: Inhibition of Pim2 assessed as residual enzyme activity at 10 uM
[7] = biological target: Serine/threonine-protein kinase pim-3 (Homo sapiens) (UniProt Q86V86); test: Inhibition of Pim3 assessed as residual enzyme activity at 1 uM
[8] = biological target: Serine/threonine-protein kinase pim-1 (Homo sapiens) (UniProt P11309); test: Inhibition of Pim1 assessed as residual enzyme activity at 10 uM
[9] = biological target: Serine/threonine-protein kinase pim-3 (Homo sapiens) (UniProt Q86V86); test: Inhibition of Pim3 assessed as residual enzyme activity at 10 uM
[10] = Antiproliferative activity against human Fibroblast assessed as inhibition of cell proliferation at 10 uM after 48 hrs by resazurin reduction test; assay type: cell-based; conditions: human fibroblasts
DU-145 [11] = test: Antiproliferative activity against human DU145 cells after 48 hrs by resazurin reduction test; assay type: functional, cell-based; conditions: DU-145, 48 h
Summary of the method: (§2)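 Cells grown as monolayers in MEM with Earle's salts, 10% FCS, pyruvate, non-essential amino acids and gentamicin at 37 °C, 5% CO2. 5×10^3 cells/well adhered 16 h, then had 48 h continuous exposure to drug from a 20 mM DMSO stock. Resazurin (25 µg/mL, 1 h, 37 °C) was read by fluorescence (ex 530/em 590 nm). IC50 came from blank-corrected survival % vs control wells.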

PA-1 [12] = test: Antiproliferative activity against human PA1 cells after 48 hrs by resazurin reduction test; assay type: functional, cell-based; conditions: PA-1, 48 h; summary of the method: as §2
[13] = Antiproliferative activity against human Fibroblast after 48 hrs by resazurin reduction test; assay type: cell-based; summary of the method: as §2
PC-3 [14] = test: Antiproliferative activity against human PC3 cells after 48 hrs by resazurin reduction test; assay type: functional, cell-based; conditions: PC-3, 48 h; summary of the method: as §2

Chain of Serine/threonine-protein kinase pim-1 (Homo sapiens) (P11309 whole entry, looked up): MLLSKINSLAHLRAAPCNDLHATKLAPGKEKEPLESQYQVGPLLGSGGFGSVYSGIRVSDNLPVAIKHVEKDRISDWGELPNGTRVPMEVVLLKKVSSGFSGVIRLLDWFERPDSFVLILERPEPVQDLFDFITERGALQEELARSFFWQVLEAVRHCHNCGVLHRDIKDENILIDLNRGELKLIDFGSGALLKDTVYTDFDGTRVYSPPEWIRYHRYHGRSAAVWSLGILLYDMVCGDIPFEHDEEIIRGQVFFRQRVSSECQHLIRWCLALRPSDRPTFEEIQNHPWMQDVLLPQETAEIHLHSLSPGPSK
Chain of Serine/threonine-protein kinase pim-2 (Homo sapiens) (Q9P1W9 whole entry, looked up): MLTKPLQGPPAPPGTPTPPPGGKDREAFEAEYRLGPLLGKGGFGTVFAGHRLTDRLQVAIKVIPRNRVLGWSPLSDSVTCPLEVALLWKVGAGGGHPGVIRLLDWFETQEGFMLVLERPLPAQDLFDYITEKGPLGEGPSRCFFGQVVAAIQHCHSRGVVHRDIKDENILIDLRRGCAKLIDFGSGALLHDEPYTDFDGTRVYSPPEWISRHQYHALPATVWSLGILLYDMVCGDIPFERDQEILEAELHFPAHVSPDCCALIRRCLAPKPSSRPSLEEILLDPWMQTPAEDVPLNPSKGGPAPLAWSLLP

With `Nc1cc2cn[nH]c2cc1N` the Activity [1] was 95%, the inhibition at 10 µM (PA-1 [2]) was under 50% and the Activity [3] was “inactive”. For the same compound, the inhibition at 10 µM (DU-145 [4]) was under 50%, the inhibition at 10 µM (PC-3 [5]) was under 50% and the Activity [6] was “inactive”. For the same compound, the Activity [7] was 69%, the Activity [8] was 59% and the Activity [9] was 32%. For the same compound, the inhibition at 48 h, 10 µM [10] was under 50%.
`CCc1nc2cc3cn[nH]c3cc2nc1CC` gave an IC50 (DU-145 [11]) of over 50 µM, an Activity [1] of 89% and an IC50 (PA-1 [12]) of 6.5 µM. The Activity [3] was “inactive”, the IC50 [13] was over 50 µM and the IC50 (PC-3 [14]) was over 50 µM. For the same compound, the Activity [6] was “inactive”, the Activity [7] was 84% and the Activity [8] was 49%. It also gave an Activity [9] of 31%.
Work on `CC1(C)[C@@H]2CC[C@@]1(C)c1nc3cc4cn[nH]c4cc3nc12` yielded an Activity [1] of 88%, an inhibition at 10 µM (PA-1 [2]) of under 50% and an Activity [3] of 82%. It also gave an inhibition at 10 µM (DU-145 [4]) of under 50%, an inhibition at 10 µM (PC-3 [5]) of under 50% and an Activity [6] of 76%. For the same compound, the Activity [7] was 95%, the Activity [8] was 45% and the Activity [9] was 37%. It also gave an inhibition at 48 h, 10 µM [10] of under 50%.
For `CC1(C)[C@H]2CC[C@]1(C)c1nc3cc4[nH]ncc4cc3nc12`, the Activity [1] was 96%, the inhibition at 10 µM (PA-1 [2]) was under 50% and the Activity [3] was “inactive”. For the same compound, the inhibition at 10 µM (DU-145 [4]) was under 50%, the inhibition at 10 µM (PC-3 [5]) was under 50% and the Activity [6] was 78%. The Activity [7] was 83%, the Activity [8] was 71% and the Activity [9] was 43%. The inhibition at 48 h, 10 µM [10] was under 50%.
Work on `CC1Cc2nc3cc4[nH]ncc4cc3nc2C1C` (racemic) yielded an IC50 (DU-145 [11]) of over 50 µM, an Activity [1] of 88.5% and an IC50 (PA-1 [12]) of 6.1 µM. The Activity [3] was “inactive”, the IC50 [13] was over 50 µM and the IC50 (PC-3 [14]) was over 50 µM. For the same compound, the Activity [6] was “inactive”, the Activity [7] was 72% and the Activity [8] was 59%. The Activity [9] was 44%.
For `c1n[nH]c2cc3nc4c(nc3cc12)CCCC4`, the IC50 (DU-145 [11]) was over 50 µM, the Activity [1] was 90% and the IC50 (PA-1 [12]) was 16 µM. For the same compound, the Activity [3] was “inactive”, the IC50 [13] was over 50 µM and the IC50 (PC-3 [14]) was over 50 µM. For the same compound, the Activity [6] was “inactive”, the Activity [7] was 58% and the Activity [8] was 55.1%. It also gave an Activity [9] of 19.7%.
In the case of `c1ccc(C2Cc3nc4cc5cn[nH]c5cc4nc3C2)cc1` (racemic), the IC50 (DU-145 [11]) is reported as 35 µM, the Activity [1] is reported as “inactive” and the IC50 (PA-1 [12]) is reported as 4.1 µM. The Activity [3] was “inactive”, the IC50 [13] was over 50 µM and the IC50 (PC-3 [14]) was over 50 µM. For the same compound, the Activity [6] was “inactive”, the Activity [7] was 95% and the Activity [8] was 83%. The Activity [9] was 79%.
In the case of `CC1Cc2nc3cc4cn[nH]c4cc3nc2C1C` (racemic), the IC50 (DU-145 [11]) is reported as over 50 µM, the Activity [1] is reported as “inactive” and the IC50 (PA-1 [12]) is reported as 4.7 µM. For the same compound, the Activity [3] was “inactive”, the IC50 [13] was over 50 µM and the IC50 (PC-3 [14]) was over 50 µM. The Activity [6] was “inactive”, the Activity [7] was 73% and the Activity [8] was 69%. For the same compound, the Activity [9] was 33%.
In the case of `c1n[nH]c2cc3nc4c(nc3cc12)CCC4`, the Activity [1] is reported as 95%, the inhibition at 10 µM (PA-1 [2]) is reported as under 50% and the Activity [3] is reported as “inactive”. For the same compound, the inhibition at 10 µM (DU-145 [4]) was under 50%, the inhibition at 10 µM (PC-3 [5]) was under 50% and the Activity [6] was “inactive”. It also gave an Activity [7] of 81%, an Activity [8] of 66.6% and an Activity [9] of 46.4%. The inhibition at 48 h, 10 µM [10] was under 50%.
